SR-BI DiI inh = inhibitors of SR-BI mediated HDL lipid uptake, primary screen, ldlA[mSR-BI] cells, fluorescence, single point; Scavenger receptor class B member 1 (Mus musculus), Q61009; ldlA[mSR-BI] CHO cells, DiI-HDL uptake fluorescence, 3 h; inhibition, % at 12.5 µM; 320,000 tested, 0.96% active; AID 488896, 2010;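 active = mean replicate inhibition of at least 70% and a set share of replicates each scoring 70 or more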;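 note: 0% = median of neutral control wells and 100% = median of positive control wells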
Target sequence (Q61009 whole entry, looked up): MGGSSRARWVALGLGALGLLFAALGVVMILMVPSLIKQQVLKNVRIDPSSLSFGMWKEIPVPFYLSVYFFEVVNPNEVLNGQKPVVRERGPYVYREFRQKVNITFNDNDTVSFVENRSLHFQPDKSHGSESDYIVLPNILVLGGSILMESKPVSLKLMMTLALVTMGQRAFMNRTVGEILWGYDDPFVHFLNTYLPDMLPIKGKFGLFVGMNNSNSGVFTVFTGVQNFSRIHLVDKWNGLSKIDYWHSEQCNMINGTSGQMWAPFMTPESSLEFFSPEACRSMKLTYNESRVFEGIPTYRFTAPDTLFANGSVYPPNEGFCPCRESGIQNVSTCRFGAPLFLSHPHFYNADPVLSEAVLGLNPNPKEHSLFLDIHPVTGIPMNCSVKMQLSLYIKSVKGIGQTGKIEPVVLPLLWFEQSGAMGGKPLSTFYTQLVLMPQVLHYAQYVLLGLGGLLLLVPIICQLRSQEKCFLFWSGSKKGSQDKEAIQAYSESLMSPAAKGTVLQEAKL
NTR1 ag = agonists of human NTR1, primary screen, imaging, U2OS cells, beta-arrestin-GFP, high content. activation, % at 20 µM. NTR1-U2OS beta-arrestin-GFP spot imaging, agonist mode. 330,000 tested, 0.17% active. Neurotensin receptor type 1 (Homo sapiens), P30989;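 active = activation at or above 40% of the spot to cytoplasm intensity ratio, with at least 20 cells analyzed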;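 note: 0% = DMSO without peptide and 100% = 100 nM NTR1 peptide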
V-ATPase pHluor = regulators of yeast V-ATPase proton pumping, primary screen, pHLuorin cytosolic pH fluorescence; response, % at 10 µM; S. cerevisiae; AID 504577, 2011; 350,000 tested, 0.37% active; in the data active = response mostly above about 7.3%, no sharp cut-off; inactive = mostly below about 5.4%; note: actives read high
CaV13 FRET inh = Disruptors of the CACNA1D IQ motif to Ca2+-dependent inactivation inhibitor domain association, primary screening, Förster resonance energy transfer in intact living …; HEK cells, CFP/YFP FRET ICDI-IQ, plate reader, 10 min; percent FRET-ratio fall versus neutral wells; inhibition, % at 12.3 µM; 340,000 tested, 0.098% active;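 active = mean replicate inhibition of at least 30% and at least 1% of replicates passing that level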;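 note: 0% = median of the neutral control wells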
SR-BI DiI-HDL act = activators of SR-BI mediated DiI-HDL uptake, primary screen, ldlA[mSR-BI] CHO cells, DiI fluorescence; AID 504775, 2011; activation, % at 12.5 µM; 320,000 tested, 0.096% active; 3 h; 100 = double the neutral-control signal;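 active = mean replicate activation of at least 60% and every replicate at or above 60%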;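 note: 0% = median plate neutral-control signal and 100% = twice that signal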
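Test system: SR-BI-overexpressing, LDLR-lacking CHO cells; Medium: Ham's F12 with 0.5% BSA, HEPES 25 mM, pH 7.4; Schedule: 3 h, 37 °C; Technique: bottom-read fluorescence, 550/595 nm.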
Vif inh = HIV Vif self-association inhibitors, primary screen, imaging, HEK293T, single point | inhibition, % at 7.49 µM | AID 602346, 2012 | 340,000 tested, 0.35% active | HEK293T cells, Vif self-association by quenched fluorescence, 24 h; in the data active = inhibition above about 50%, passing the limit was not always enough
An asterisk follows results filed as active. A selection: hits, their analogues and other compounds. The true share with any hit is near 1.7%.

What do the screens show for `Cc1ccc(/C=C/C(=O)NC2CCCCCCC2)o1`?
SR-BI DiI inh: 2.0; NTR1 ag: 4.4; V-ATPase pHluor: -0.5; CaV13 FRET inh: -5.4; SR-BI DiI-HDL act: -2.0; Vif inh: 0.0

How did CCOC(=O)C1=C(COC(=O)/C=C/c2cc(OC)c(OC)c(OC)c2)NC(=O)NC1C (stereo not given) do in these assays?
SR-BI DiI inh: 81.2*; NTR1 ag: 2.1; V-ATPase pHluor: -0.1; CaV13 FRET inh: -3.2; SR-BI DiI-HDL act: -81.2; Vif inh: -6.6

Results for O=C1Nc2ccccc2/C1=N/N=C/c1ccc(-c2ccc([N+](=O)[O-])cc2)o1 ?
SR-BI DiI inh: 67.3; V-ATPase pHluor: -1.1; CaV13 FRET inh: 3.2; SR-BI DiI-HDL act: -67.3; Vif inh: 53.7*

Results for CCOc1ccccc1N1CC(C(=O)NCCOc2ccccc2OC)CC1=O (stereo not given) ?
SR-BI DiI inh: 6.6; NTR1 ag: -0.4; V-ATPase pHluor: 3.6; CaV13 FRET inh: -10.1; SR-BI DiI-HDL act: -6.6; Vif inh: 1.4

Results for COC(=O)c1ccc(/C=C/c2c(-c3ccsc3)sc3ccccc23)cc1 ?
SR-BI DiI inh: 79.1*; NTR1 ag: 3.0; V-ATPase pHluor: -0.8; CaV13 FRET inh: -5.2; SR-BI DiI-HDL act: -79.1; Vif inh: 3.0

How did COC(=O)c1ccc(C#Cc2ccccc2)o1 do in these assays?
SR-BI DiI inh: -8.2; NTR1 ag: -0.9; V-ATPase pHluor: 0.5; CaV13 FRET inh: -12.8; SR-BI DiI-HDL act: 8.2; Vif inh: -6.6

What do the screens show for `CC(C)NC1=C(Cl)C(=O)c2ccccc2C1=O`?
SR-BI DiI inh: -23.2; NTR1 ag: -0.7; V-ATPase pHluor: -1.2; SR-BI DiI-HDL act: 23.2; Vif inh: 63.0*

What do the screens show for `CCCCn1c(N)c(N(CCC(C)C)C(=O)COC(=O)Cc2ccc(Cl)cc2)c(=O)[nH]c1=O`?
SR-BI DiI inh: 11.4; V-ATPase pHluor: 2.5; CaV13 FRET inh: -5.7; SR-BI DiI-HDL act: -11.4; Vif inh: -5.1

What do the screens show for `N#Cc1nc(-c2ccc(OCc3ccc(Cl)cc3)cc2)oc1N1CCOCC1`?
SR-BI DiI inh: 75.5*; NTR1 ag: 1.0; V-ATPase pHluor: 1.2; CaV13 FRET inh: -8.7; SR-BI DiI-HDL act: -75.5; Vif inh: -0.1

How did O=C(CSC1=NCCN1)Nc1cccc([N+](=O)[O-])c1 do in these assays?
SR-BI DiI inh: 81.7*; NTR1 ag: 2.2; V-ATPase pHluor: 1.0; CaV13 FRET inh: -2.5; SR-BI DiI-HDL act: -81.7; Vif inh: -6.0

How did CC1CN(CCC(=O)Nc2ccc3c(c2)OCO3)CC(C)O1 (stereo not given) do in these assays?
SR-BI DiI inh: 80.1*; NTR1 ag: 0.2; V-ATPase pHluor: 0.2; SR-BI DiI-HDL act: -80.1; Vif inh: 1.4

Results for C/C(=N\NC(=O)c1cccc(N/N=C(\C)c2ccncc2)c1)c1ccncc1 ?
SR-BI DiI inh: 60.6; NTR1 ag: 2.4; V-ATPase pHluor: -0.1; CaV13 FRET inh: -5.1; SR-BI DiI-HDL act: -60.6; Vif inh: 10.2

Results for N#Cc1c2ccc(O)cc2n2ccccc12 ?
SR-BI DiI inh: 19.6; NTR1 ag: 4.1; V-ATPase pHluor: 0.1; CaV13 FRET inh: active; SR-BI DiI-HDL act: -19.6; Vif inh: 1.4

What do the screens show for `Cc1ccccc1CS(=O)(=O)Cc1ccc(C(=O)NCCc2ccccc2)o1`?
SR-BI DiI inh: -4.6; NTR1 ag: -0.2; V-ATPase pHluor: -2.4; CaV13 FRET inh: -13.7; SR-BI DiI-HDL act: 4.6; Vif inh: -1.2

How did O=C1CCCC2=C1[C@@]1(O[C@H]3C=CC=CN23)C(=O)N(c2ccccc2)c2ccccc21 do in these assays?
CaV13 FRET inh: -3.9

How did CCOC(=O)/C(=N/Nc1ccccc1)c1csc(Nc2ccccc2)n1 do in these assays?
SR-BI DiI inh: 95.1*; NTR1 ag: 31.2; V-ATPase pHluor: -1.0; CaV13 FRET inh: -7.6; SR-BI DiI-HDL act: -95.1
